Test results from PubChem BioAssay AID652278 (Broad Institute, 2013).

tested on: T. cruzi CAI/72 in J774, trypomastigote emergence, microscopy; assay: cidal versus static activity against T. cruzi amastigotes, late-stage follow-up, mechanism study, imaging, CAI/72 strain, J774 macrophages, dry powder, set 2 (AID 652278); conditions: active compounds read high
Outline: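 Test system: J774 macrophages, 9000 rad-arrested, infected with T. cruzi CAI/72 | Detection: Daily microscopic scoring of emerging trypomastigotes | Evaluation: Slope, emergence day versus concentration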

Row | Compound | slope of emergence day vs concentration
1 | CC(C)N1C[C@@H](CN(C)Cc2ccc(Cl)cc2)Oc2c(C(=O)Nc3ccncc3)cccc2C1=O | 5
2 | CC(C)N1C[C@@H](CN(C)CCc2ccc(Cl)cc2)Oc2c(NC(=O)c3ccncc3)cccc2C1=O | 5
3 | CN(C)CC#Cc1cccc(-c2nc(C(=O)N[C@@H]3CCN(Cc4ccccc4)C3)cc3c2[C@@H](CCO)N(S(=O)C(C)(C)C)C3)c1 (stereo partly specified) | 1.89
4 | CC(C)N1C[C@@H](CN(C)Cc2ccc(Cl)cc2)Oc2c(NC(=O)c3ccncc3)cccc2C1=O | 5
5 | CC(C)N1C[C@@H](CN(C)CCc2ccc(Cl)c(Cl)c2)Oc2c(NC(=O)c3ccncc3)cccc2C1=O | 5
6 | CN(C)CC#Cc1cccc(-c2nc(C(=O)NCc3ccc4c(c3)OCO4)cc3c2[C@@H](CCO)N(S(=O)C(C)(C)C)C3)c1 (stereo partly specified) | 2.02
7 | CC(C)N1C[C@@H](CN(C)Cc2ccc(Cl)cc2)Oc2c(NC(=O)c3ccncc3)cc(F)cc2C1=O | 5
8 | CC(C)N1C[C@H](CN(C)Cc2ccc(Cl)cc2)Oc2c(NC(=O)c3ccncc3)cccc2C1=O | 5
9 | CN(C)C(=O)c1cccc(-c2ccc([C@H]3[C@H](CO)N4CCCCN(C(=O)C5CCC5)C[C@@H]34)cc2)c1 | 1.89
10 | CC(C)N1C[C@@H](CN(C)Cc2ccc(Oc3ccccc3)cc2)Oc2c(NC(=O)c3ccncc3)cccc2C1=O | 5
11 | CC(C)N1C[C@@H](CN(C)Cc2ccc(Cl)c(Cl)c2)Oc2c(NC(=O)c3ccncc3)cccc2C1=O | 5
